The values that follow come from ChEMBL document CHEMBL2407068, “Tropolones as lead-like natural products: the development of potent and selective histone deacetylase inhibitors” (ACS Med Chem Lett, 2013).

In one series the test system is Liver. The series can be described thus: Half life in mouse liver microsomes assessed as gluconoride formation at 0.4 ug/mL by HPLC-MS analysis in presence of UDPGA. The class given is ADME, Microsome. In outline: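 Mouse liver microsome incubation run for phase II conjugation, with UDPGA added. Half-life was determined, and the glucuronide conjugate was detected by mass spectrometry.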
(Liver microsomes are a subcellular fraction often used to study metabolism.)

Series [1] is described as follows: Cytotoxicity against HDF after 72 hrs by MTS assay. The conditions noted are these: human, HDF cells.
Series [2] is described as follows: Half life in mouse liver microsomes at 0.4 ug/mL by HPLC-MS analysis in presence of NADPH. It is filed as ADME, Microsome.
The subject of a further series is BXPC-3. The series can be described thus: Cytotoxicity against human BxPC3 cells after 72 hrs by MTS assay. The class given is functional. Conditions: BXPC-3, 72 h. (Tetrazolium assays rely on reduction of a dye to a coloured formazan, in cell work by metabolically active cells.)
For the next series, the system named is HCT-116. The series can be described thus: Cytotoxicity against human HCT116 cells after 72 hrs by MTS assay. Conditions: HCT-116, 72 h. The class given is functional.
A further series deals with Jurkat. The series can be described thus: Cytotoxicity against human Jurkat cells after 72 hrs by MTS assay. The class given is functional.
The next series concerns HuT78. The series can be described thus: Cytotoxicity against human HUT78 cells after 72 hrs by MTS assay. The conditions noted are these: HuT78, 72 h. It is filed as functional.
Series [3] addresses T1, Histone deacetylase 8 (Homo sapiens, UniProt Q9BY41).
T1 sequence (Q9BY41 whole entry): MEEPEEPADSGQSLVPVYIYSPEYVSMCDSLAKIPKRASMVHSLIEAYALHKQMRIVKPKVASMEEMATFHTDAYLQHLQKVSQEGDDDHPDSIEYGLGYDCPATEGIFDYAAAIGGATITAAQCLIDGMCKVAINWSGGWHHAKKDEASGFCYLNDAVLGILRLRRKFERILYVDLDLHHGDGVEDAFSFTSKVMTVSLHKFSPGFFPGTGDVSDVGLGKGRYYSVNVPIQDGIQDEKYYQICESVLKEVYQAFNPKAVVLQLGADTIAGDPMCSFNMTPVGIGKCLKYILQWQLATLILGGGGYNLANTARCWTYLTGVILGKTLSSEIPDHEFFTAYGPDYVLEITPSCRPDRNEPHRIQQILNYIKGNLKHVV
The series can be described thus: Competitive inhibition of human recombinant HDAC8 by Michaelis-Menten equation analysis.

For another series, the target named is Histone deacetylase 5 (Homo sapiens, UniProt Q9UQL6). The series can be described thus: Inhibition of human recombinant HDAC5 by Michaelis-Menten equation analysis.
The target in series [4] is T2, Protein deacetylase HDAC6 (Homo sapiens, UniProt Q9UBN7).
T2 sequence (Q9UBN7 whole entry): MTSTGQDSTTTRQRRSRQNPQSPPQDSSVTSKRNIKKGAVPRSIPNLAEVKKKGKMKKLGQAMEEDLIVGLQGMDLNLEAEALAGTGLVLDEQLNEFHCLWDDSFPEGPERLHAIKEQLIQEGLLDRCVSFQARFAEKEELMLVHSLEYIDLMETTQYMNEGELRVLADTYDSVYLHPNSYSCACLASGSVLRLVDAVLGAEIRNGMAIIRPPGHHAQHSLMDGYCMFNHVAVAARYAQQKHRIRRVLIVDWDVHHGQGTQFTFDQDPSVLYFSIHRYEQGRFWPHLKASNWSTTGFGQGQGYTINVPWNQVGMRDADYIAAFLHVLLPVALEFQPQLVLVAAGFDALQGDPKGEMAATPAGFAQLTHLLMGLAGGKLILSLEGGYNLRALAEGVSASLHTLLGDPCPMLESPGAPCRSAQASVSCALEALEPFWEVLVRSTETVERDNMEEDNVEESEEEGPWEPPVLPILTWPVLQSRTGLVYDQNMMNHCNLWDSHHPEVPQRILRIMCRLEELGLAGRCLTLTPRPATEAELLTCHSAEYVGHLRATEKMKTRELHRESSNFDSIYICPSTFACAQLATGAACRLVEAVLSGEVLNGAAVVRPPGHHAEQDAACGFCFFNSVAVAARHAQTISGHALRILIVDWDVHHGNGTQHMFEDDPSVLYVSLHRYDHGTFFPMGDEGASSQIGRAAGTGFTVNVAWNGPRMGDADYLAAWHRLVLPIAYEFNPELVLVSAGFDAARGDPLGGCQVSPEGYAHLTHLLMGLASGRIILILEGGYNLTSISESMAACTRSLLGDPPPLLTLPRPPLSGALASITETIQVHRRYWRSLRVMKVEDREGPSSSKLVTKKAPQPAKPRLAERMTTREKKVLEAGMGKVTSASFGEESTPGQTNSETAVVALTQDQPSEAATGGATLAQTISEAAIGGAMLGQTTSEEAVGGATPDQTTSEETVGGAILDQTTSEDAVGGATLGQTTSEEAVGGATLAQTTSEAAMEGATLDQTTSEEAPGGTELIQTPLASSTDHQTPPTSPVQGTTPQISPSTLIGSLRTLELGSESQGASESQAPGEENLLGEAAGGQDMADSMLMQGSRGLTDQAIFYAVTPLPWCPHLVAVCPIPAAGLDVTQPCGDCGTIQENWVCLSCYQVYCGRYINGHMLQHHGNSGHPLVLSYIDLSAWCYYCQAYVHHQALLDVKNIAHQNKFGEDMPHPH
The series can be described thus: Inhibition of human recombinant HDAC6 by Michaelis-Menten equation analysis.

A further series addresses Histone deacetylase 4 (Homo sapiens, UniProt P56524). The series can be described thus: Inhibition of human recombinant HDAC4 by Michaelis-Menten equation analysis.
In series [5] the target is T1, Histone deacetylase 8. The series can be described thus: Inhibition of human recombinant HDAC8 by Michaelis-Menten equation analysis.
In another series the target is Histone deacetylase 2 (Homo sapiens, UniProt Q92769). The series can be described thus: Inhibition of human recombinant HDAC2 by Michaelis-Menten equation analysis.
The next series addresses Histone deacetylase 1 (Homo sapiens, UniProt Q13547). The series can be described thus: Inhibition of human recombinant HDAC1 by Michaelis-Menten equation analysis.
The species entered for series [6] is Homo sapiens. The series can be described thus: Selectivity ratio of Ki for human recombinant HDAC8 to Ki for human recombinant HDAC2.
The species named for series [7] is Homo sapiens. The series can be described thus: Selectivity ratio of Ki for human recombinant HDAC5 to Ki for human recombinant HDAC2.
The species entered for series [8] is Homo sapiens. The series can be described thus: Selectivity ratio of Ki for human recombinant HDAC6 to Ki for human recombinant HDAC2.
For series [9], the species on record is Homo sapiens. The series can be described thus: Selectivity ratio of Ki for human recombinant HDAC4 to Ki for human recombinant HDAC2.
Series [10] is filed under the species Homo sapiens. The series can be described thus: Selectivity ratio of Ki for human recombinant HDAC1 to Ki for human recombinant HDAC2.

For orientation: GI50 means the concentration that inhibits growth by half. By half-life is commonly meant the time in which the quantity being followed falls by half. By Ki is commonly meant the dissociation constant of the complex between target and ligand, obtained from inhibition or displacement.

Sequence of Histone deacetylase 5 (Q9UQL6 whole entry): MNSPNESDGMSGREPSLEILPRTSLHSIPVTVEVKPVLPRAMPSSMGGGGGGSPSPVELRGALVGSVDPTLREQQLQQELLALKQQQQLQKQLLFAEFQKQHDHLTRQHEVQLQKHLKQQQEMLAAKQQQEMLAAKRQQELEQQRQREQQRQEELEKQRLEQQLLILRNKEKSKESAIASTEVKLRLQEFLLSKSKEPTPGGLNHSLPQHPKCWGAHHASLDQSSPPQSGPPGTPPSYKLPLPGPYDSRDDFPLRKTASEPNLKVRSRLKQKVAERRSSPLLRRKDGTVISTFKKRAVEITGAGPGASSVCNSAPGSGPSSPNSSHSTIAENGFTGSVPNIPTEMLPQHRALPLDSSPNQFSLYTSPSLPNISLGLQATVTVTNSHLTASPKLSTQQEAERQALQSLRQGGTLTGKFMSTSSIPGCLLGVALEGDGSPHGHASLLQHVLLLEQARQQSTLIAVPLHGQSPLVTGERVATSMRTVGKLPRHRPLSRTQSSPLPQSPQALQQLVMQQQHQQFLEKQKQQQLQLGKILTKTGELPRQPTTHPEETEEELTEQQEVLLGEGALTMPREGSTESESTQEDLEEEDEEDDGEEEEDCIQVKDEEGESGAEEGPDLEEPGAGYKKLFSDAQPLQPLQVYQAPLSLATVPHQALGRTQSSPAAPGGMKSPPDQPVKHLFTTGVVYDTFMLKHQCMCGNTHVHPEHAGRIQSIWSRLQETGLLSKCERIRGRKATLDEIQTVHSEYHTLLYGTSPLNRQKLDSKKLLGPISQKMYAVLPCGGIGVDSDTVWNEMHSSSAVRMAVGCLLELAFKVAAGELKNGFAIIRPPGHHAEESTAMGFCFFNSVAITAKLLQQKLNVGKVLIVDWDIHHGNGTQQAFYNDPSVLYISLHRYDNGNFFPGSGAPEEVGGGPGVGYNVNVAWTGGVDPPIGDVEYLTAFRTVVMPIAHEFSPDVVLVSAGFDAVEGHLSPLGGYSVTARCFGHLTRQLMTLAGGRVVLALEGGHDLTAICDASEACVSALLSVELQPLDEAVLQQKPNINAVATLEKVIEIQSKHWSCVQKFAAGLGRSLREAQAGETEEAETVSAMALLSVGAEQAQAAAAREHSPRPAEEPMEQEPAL
Sequence of Histone deacetylase 2 (Q92769 whole entry): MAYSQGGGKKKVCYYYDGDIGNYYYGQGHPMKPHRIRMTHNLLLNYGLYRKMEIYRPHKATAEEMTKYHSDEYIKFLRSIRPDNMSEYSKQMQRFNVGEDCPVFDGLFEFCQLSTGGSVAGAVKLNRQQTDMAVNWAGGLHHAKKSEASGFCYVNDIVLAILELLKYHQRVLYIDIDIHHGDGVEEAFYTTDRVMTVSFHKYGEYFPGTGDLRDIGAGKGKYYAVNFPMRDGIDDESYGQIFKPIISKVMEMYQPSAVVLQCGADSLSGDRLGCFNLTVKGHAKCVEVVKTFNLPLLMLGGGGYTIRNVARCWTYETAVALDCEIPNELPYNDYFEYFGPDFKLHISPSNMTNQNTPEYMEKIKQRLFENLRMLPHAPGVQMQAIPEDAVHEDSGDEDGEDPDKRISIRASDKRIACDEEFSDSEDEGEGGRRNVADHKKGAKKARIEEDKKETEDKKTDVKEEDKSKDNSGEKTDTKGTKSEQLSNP
Sequence of Histone deacetylase 1 (Q13547 whole entry): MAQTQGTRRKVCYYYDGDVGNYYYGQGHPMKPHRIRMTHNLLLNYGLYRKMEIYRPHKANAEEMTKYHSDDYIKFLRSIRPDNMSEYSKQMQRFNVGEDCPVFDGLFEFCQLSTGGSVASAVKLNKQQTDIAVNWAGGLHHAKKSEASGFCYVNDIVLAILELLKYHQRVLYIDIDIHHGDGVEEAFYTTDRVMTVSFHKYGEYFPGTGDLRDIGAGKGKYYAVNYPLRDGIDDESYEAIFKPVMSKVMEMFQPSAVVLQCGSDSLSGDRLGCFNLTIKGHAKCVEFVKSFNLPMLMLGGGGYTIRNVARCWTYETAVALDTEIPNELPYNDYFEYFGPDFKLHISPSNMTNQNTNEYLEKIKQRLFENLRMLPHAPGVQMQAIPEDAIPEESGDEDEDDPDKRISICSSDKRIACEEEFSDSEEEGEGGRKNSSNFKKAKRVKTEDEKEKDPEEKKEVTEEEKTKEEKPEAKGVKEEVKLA
Sequence of Histone deacetylase 4 (P56524 whole entry): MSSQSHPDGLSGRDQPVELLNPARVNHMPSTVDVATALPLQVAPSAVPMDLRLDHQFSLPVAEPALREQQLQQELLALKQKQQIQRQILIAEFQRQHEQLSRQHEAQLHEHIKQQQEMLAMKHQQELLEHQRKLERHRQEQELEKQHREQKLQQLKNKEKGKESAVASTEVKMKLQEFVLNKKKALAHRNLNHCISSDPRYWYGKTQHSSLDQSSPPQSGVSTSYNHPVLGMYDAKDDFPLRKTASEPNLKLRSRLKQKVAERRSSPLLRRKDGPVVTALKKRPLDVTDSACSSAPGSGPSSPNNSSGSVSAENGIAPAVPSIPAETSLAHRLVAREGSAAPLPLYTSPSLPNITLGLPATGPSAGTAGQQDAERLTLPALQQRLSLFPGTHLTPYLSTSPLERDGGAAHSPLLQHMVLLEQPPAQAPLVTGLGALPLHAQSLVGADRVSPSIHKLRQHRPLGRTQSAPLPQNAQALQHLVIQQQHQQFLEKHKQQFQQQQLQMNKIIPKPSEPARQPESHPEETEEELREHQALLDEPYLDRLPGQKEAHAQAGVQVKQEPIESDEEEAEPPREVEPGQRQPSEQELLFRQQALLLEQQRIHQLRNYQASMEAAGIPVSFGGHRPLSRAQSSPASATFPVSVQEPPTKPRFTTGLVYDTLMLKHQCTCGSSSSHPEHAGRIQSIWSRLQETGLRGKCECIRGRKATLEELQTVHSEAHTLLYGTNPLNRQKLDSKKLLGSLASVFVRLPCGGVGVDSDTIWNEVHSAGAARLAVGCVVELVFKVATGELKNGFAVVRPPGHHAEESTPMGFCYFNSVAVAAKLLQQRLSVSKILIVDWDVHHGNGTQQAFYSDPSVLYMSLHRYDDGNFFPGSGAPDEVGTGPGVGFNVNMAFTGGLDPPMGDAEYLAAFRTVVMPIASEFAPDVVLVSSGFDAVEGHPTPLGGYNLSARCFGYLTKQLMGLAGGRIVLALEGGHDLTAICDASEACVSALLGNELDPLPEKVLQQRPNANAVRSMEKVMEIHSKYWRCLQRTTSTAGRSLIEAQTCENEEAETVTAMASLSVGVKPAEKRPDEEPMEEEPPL

With `O=c1c(O)ccccc1-c1ccccc1`, in the series with Liver, the t1/2 was over 1 h. In [1], this compound displayed a GI50 at 72 h of 96500 nM. Moreover, the half-life at 0.4 ug/mL in series [2] came to 1.55 h. Besides, the concentration for 50% growth inhibition (GI50) amounted to 29400 nM with BXPC-3, 15200 nM in the series on HCT-116, 3330 nM in the series with Jurkat and 7830 nM in the series on HuT78. Moreover, the Ki was 0.53 nM on Histone deacetylase 8 [3]; over 2500 nM at Histone deacetylase 5; 527 nM in series [4]; over 20000 nM on Histone deacetylase 4; 1.09 nM at Histone deacetylase 8 [5]; 0.26 nM at Histone deacetylase 2. For the same compound, on Histone deacetylase 1, the Ki is over 2500 nM.

In turn, `O=C(CCCCCCC(=O)Nc1ccccc1)NO` [VORINOSTAT] showed a GI50 at 72 h in series [1] of 19000 nM. For the same compound, in [2], the half-life at 0.4 ug/mL came out at 0.467 h. The GI50 was 5560 nM in the series on BXPC-3, 2500 nM in the series on HCT-116, 900 nM with Jurkat and 2100 nM in the series on HuT78.

Turning to `CC(C)(C)c1cccc(O)c(=O)c1`, in the series on Liver, the t1/2 was over 1 h. The GI50 at 72 h in series [1] was over 100000 nM. Also, the GI50 in the series on BXPC-3 was found to be 43000 nM; in the series with HCT-116 it was 62600 nM; with Jurkat it was 4450 nM; with HuT78, 13100 nM. The Ratio Ki in the series filed under Homo sapiens [6], in the series listed under Homo sapiens [7], in the series filed under Homo sapiens [8], in the series listed under Homo sapiens [9] and in the series filed under Homo sapiens [10] was over 100 in each case. Besides, the inhibitory constant (Ki) was over 2500 nM on Histone deacetylase 5; over 2500 nM in series [4]; 806 nM on Histone deacetylase 4; 12.8 nM at Histone deacetylase 8 [5]; 0.13 nM at Histone deacetylase 2; over 2500 nM at Histone deacetylase 1.
